Reference: ChEMBL document CHEMBL4390639, “Design, Synthesis, and Biological Evaluation of Novel Allosteric Protein Disulfide Isomerase Inhibitors” (J Med Chem, 2019)
Active and inactive are the calls of the source. No cut-off for these calls is given here.

Legend:
[1] = target: Protein disulfide-isomerase (Homo sapiens, UniProt P07237); assay: Binding affinity to recombinant human N-terminal His-tagged PDI expressed in Escherichia coli BL21 (DE3) pLysS by ROX dye based thermal shift assay
How it was run: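 Thermal shift conditions: PDI (0.5 mg/mL, 50 mM Tris, pH 7.0) with ROX dye, heated 25–99 °C at 1 °C/min. […] Kd was fitted from melting-temperature change versus vehicle.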

U-87 MG [2] = assay: Down regulation of BARD1 gene expression in human U87MG cells at 10 uM incubated for 4 hrs followed by bromouridine addition during last 30 mins of incubation by TRIzol-reagent based Bru-Seq analysis relative to control; assay type: functional, U-87MG ATCC
U-87 MG [3] = assay: Down regulation of AKAP5 gene expression in human U87MG cells at 10 uM incubated for 4 hrs followed by bromouridine addition during last 30 mins of incubation by TRIzol-reagent based Bru-Seq analysis relative to control; assay type: functional, U-87MG ATCC
U-87 MG [4] = assay: Down regulation of NFIA gene expression in human U87MG cells at 10 uM incubated for 4 hrs followed by bromouridine addition during last 30 mins of incubation by TRIzol-reagent based Bru-Seq analysis relative to control; assay type: functional, U-87MG ATCC
How it was run: (§1)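 Nascent transcription (Bru-seq) in U87MG cells: treatment at 10 μM for 4 h, with 2 mM bromouridine added for the final 30 min. Total RNA isolated with TRIzol; Bru-labelled RNA captured using anti-BrdU antibody on magnetic beads, then sequenced. Transcript traces reported as RPKM compared with DMSO-treated cells. Single experiment.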

U-87 MG [5] = assay: Up regulation of ALOXE3 gene expression in human U87MG cells at 10 uM incubated for 4 hrs followed by bromouridine addition during last 30 mins of incubation by TRIzol-reagent based Bru-Seq analysis relative to control; assay type: functional, U-87MG ATCC
How it was run: (§2)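 U87MG cells exposed to compound or DMSO vehicle for 4 h, with 2 mM bromouridine added for the final 30 min. Total RNA isolated with TRIzol; Bru-labelled nascent RNA captured on anti-BrdU antibody-conjugated magnetic beads and sequenced. Transcript abundance expressed as RPKM relative to DMSO. Experiment performed once.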

U-87 MG [6] = assay: Up regulation of SLC7A11 gene expression in human U87MG cells at 10 uM incubated for 4 hrs followed by bromouridine addition during last 30 mins of incubation by TRIzol-reagent based Bru-Seq analysis relative to control; assay type: functional, U-87MG ATCC
How it was run: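 U87MG cells treated 4 h with test compound (10 or 16 μM, as per line) or DMSO; 2 mM bromouridine added for final 30 min. Total RNA isolated with TRIzol, Bru-labelled nascent RNA captured with anti-BrdU antibody magnetic beads and sequenced; transcript abundance (RPKM) compared with DMSO control. Single experiment.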

U-87 MG [7] = assay: Up regulation of HSPA1B gene expression in human U87MG cells at 10 uM incubated for 4 hrs followed by bromouridine addition during last 30 mins of incubation by TRIzol-reagent based Bru-Seq analysis relative to control; assay type: functional, U-87MG ATCC; how it was run: as §2
U-87 MG [8] = assay: Up regulation of ADAMTS5 gene expression in human U87MG cells at 10 uM incubated for 4 hrs followed by bromouridine addition during last 30 mins of incubation by TRIzol-reagent based Bru-Seq analysis relative to control; assay type: functional, U-87MG ATCC; how it was run: as §2
U-87 MG [9] = assay: Down regulation of KCTD4 gene expression in human U87MG cells at 10 uM incubated for 4 hrs followed by bromouridine addition during last 30 mins of incubation by TRIzol-reagent based Bru-Seq analysis relative to control; assay type: functional, U-87MG ATCC
U-87 MG [10] = assay: Down regulation of RAD51 gene expression in human U87MG cells at 10 uM incubated for 4 hrs followed by bromouridine addition during last 30 mins of incubation by TRIzol-reagent based Bru-Seq analysis; assay type: functional, cell-based; conditions: U-87MG ATCC; how it was run: as §1
U-87 MG [11] = assay: Down regulation of FBXO43 gene expression in human U87MG cells at 10 uM incubated for 4 hrs followed by bromouridine addition during last 30 mins of incubation by TRIzol-reagent based Bru-Seq analysis relative to control; assay type: functional, U-87MG ATCC; how it was run: as §2
U-87 MG [12] = assay: Down regulation of H1F0 gene expression in human U87MG cells at 16 uM incubated for 4 hrs followed by bromouridine addition during last 30 mins of incubation by TRIzol-reagent based Bru-Seq analysis relative to control; assay type: functional, U-87MG ATCC
U-87 MG [13] = assay: Down regulation of AC124276.2 gene expression in human U87MG cells at 16 uM incubated for 4 hrs followed by bromouridine addition during last 30 mins of incubation by TRIzol-reagent based Bru-Seq analysis relative to control; assay type: functional, U-87MG ATCC
U-87 MG [14] = assay: Up regulation of FTH1 gene expression in human U87MG cells at 16 uM incubated for 4 hrs followed by bromouridine addition during last 30 mins of incubation by TRIzol-reagent based Bru-Seq analysis relative to control; assay type: functional, U-87MG ATCC; how it was run: as §2
U-87 MG [15] = assay: Down regulation of CTHRC1 gene expression in human U87MG cells at 16 uM incubated for 4 hrs followed by bromouridine addition during last 30 mins of incubation by TRIzol-reagent based Bru-Seq analysis relative to control; assay type: functional, U-87MG ATCC; how it was run: as §2
U-87 MG [16] = assay: Up regulation of EID3 gene expression in human U87MG cells at 16 uM incubated for 4 hrs followed by bromouridine addition during last 30 mins of incubation by TRIzol-reagent based Bru-Seq analysis relative to control; assay type: functional, U-87MG ATCC; how it was run: as §2
U-87 MG [17] = assay: Down regulation of CSF3 gene expression in human U87MG cells at 16 uM incubated for 4 hrs followed by bromouridine addition during last 30 mins of incubation by TRIzol-reagent based Bru-Seq analysis relative to control; assay type: functional, U-87MG ATCC; how it was run: as §2
U-87 MG [18] = assay: Down regulation of HLA-DQB1 gene expression in human U87MG cells at 16 uM incubated for 4 hrs followed by bromouridine addition during last 30 mins of incubation by TRIzol-reagent based Bru-Seq analysis relative to control; assay type: functional, U-87MG ATCC; how it was run: as §2
U-87 MG [19] = assay: Down regulation of RAD51 gene expression in human U87MG cells at 16 uM incubated for 4 hrs followed by bromouridine addition during last 30 mins of incubation by TRIzol-reagent based Bru-Seq analysis; assay type: functional, cell-based; conditions: U-87MG ATCC
How it was run: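 Bru-seq in U87MG cells treated at 16 μM for 4 h; 2 mM bromouridine present during the last 30 min. TRIzol total RNA, then anti-BrdU bead capture of labelled RNA and sequencing. Readout is RPKM traces versus DMSO control. Performed once.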

Chain of Protein disulfide-isomerase (P07237 whole entry): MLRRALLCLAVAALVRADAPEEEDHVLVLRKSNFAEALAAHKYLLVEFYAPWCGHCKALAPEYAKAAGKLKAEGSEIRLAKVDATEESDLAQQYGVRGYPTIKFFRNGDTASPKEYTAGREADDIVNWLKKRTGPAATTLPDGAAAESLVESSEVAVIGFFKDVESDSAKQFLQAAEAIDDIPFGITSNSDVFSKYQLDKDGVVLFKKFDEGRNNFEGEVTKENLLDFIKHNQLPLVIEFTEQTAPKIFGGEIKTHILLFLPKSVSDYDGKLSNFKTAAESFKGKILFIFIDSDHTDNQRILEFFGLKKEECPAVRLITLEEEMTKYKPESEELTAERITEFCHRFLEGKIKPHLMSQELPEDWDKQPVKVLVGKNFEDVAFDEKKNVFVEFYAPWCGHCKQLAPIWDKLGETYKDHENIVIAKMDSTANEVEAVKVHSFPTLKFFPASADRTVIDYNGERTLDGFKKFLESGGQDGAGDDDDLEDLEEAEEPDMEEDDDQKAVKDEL

Question: For `N#Cc1cccc(/C=C/C(=O)c2ccc(O)cc2)c1`, which Kd [1] is on record?
Answer: 9.8 µM

Question: What does the source list for `CCCCCN(CCCCC)S(=O)(=O)c1ccc(C(=O)/C=C/c2cccc(C#N)c2)cc1`?
Answer: fold change (FC) (U-87 MG [2]): 2.3; fold change (FC) (U-87 MG [3]): 3.4; fold change (FC) (U-87 MG [4]): 2.4; fold change (FC) (U-87 MG [5]): 17; fold change (FC) (U-87 MG [6]): 20.8; fold change (FC) (U-87 MG [7]): 107.2; fold change (FC) (U-87 MG [8]): 9.6; fold change (FC) (U-87 MG [9]): 2.8; Activity (U-87 MG [10]): Active; fold change (FC) (U-87 MG [11]): 2.7

Question: For `COC(=O)c1cccc(/C=C/C(=O)c2cccc(O)c2)c1`, which “fold change (FC)” value (U-87 MG [12]) is on record?
Answer: 2.7

Question: What about the “fold change (FC)” value (U-87 MG [13]) of the same molecule?
Answer: 2.9

Question: And the “fold change (FC)” value (U-87 MG [14])?
Answer: 1.9

Question: And the “fold change (FC)” value (U-87 MG [15])?
Answer: 3.4

Question: And the “fold change (FC)” value (U-87 MG [16])?
Answer: 4.8

Question: And the “fold change (FC)” value (U-87 MG [17])?
Answer: 8.3

Question: And the “fold change (FC)” value (U-87 MG [18])?
Answer: 3.7

Question: What about the Activity (U-87 MG [19]) of the same molecule?
Answer: Active
